According to PMC3845662 (Analytical chemistry, 2013):
Values joined by “and” are separate entries in the source; they are usually repeats but may differ in a detail not shown here. Equal values may be shown once.

Columns and labels:
[1] = target: T1, Hsp70-Bag3 complex (Homo sapiens, UniProt P0DMV8); experiment: CE-LIF screen / dose response for inhibition of the Hsp70-Bag3 interaction; type: binding; settings: for hit in CE screen, reconfirmed with repurchased compound by DRC: primary screen 20 μM, repurchased compound dose response; for classification from electropherogram (artifact): 20 μM compound
T1 sequence (P0DMV8 whole entry, one chain of several): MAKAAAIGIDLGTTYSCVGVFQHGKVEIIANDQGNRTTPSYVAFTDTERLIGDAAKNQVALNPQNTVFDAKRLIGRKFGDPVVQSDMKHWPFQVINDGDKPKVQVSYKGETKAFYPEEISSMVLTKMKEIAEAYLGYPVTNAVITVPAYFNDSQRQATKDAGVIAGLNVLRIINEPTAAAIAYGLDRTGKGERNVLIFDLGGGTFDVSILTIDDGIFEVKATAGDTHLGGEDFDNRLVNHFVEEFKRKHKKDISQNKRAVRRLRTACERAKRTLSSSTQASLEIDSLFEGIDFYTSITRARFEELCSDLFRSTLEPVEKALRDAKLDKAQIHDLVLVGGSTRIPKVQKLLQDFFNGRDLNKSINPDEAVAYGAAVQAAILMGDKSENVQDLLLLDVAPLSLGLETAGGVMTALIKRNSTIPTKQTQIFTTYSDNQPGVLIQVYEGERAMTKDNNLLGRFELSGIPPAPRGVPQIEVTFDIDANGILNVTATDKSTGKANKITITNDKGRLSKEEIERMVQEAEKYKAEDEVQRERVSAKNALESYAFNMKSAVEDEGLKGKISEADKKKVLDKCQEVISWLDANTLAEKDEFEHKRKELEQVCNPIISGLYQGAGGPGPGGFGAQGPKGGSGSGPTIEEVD
Outline: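 Incubated ≥15 min at ambient temperature with dry-spotted compound; unlabelled Hsp70 as positive control. Coated capillary, 10 cm, 25 °C, pH 7.5 phosphate/Tween buffer, 500 V/cm. LIF bound/free peak-area ratio; screen hits ≥3 SD.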

[2] = tested on: Hsp70; settings: cited from earlier work
[3] = target: T1, Hsp70-Bag3 complex; experiment: Flow cytometry protein interaction assay; type: binding; settings: for cross-test of CE hit by DRC in FCPIA: repurchased compound, dose response; for result in original FCPIA screen: single concentration 20 μM, hit = inhibition ≥ 3 SD from negative controls
Outline: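 Biotinylated Hsp70 was immobilised on streptavidin polystyrene beads for 1 h, then mixed with Alexa Fluor 488-labelled Bag3 (30 nM final) and compound or DMSO. Unlabelled Hsp70 served as positive control. After 15 min, median bead-associated fluorescence was read by flow cytometry. Screen used 20 μM; hits ≥3 SD from negative controls.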

[4] = 0.5 μM Hsp70–488 and 0.5 μM Bag3

| Molecule | cross-test of CE hit by DRC in FCPIA [3] | result in original FCPIA screen [3] | hit in CE screen, reconfirmed with repurchased compound by DRC [1] | classification from electropherogram (artifact) [1, 4] | also measured |
| --- | --- | --- | --- | --- | --- |
| O=C(O[C@@H]1Cc2c(O)cc(O)cc2O[C@@H]1c1cc(O)c(O)c(O)c1)c1cc(O)c(O)c(O)c1 [Epigallocatechin gallate] |  |  |  |  | classification from electropherogram ([1]; 15 μM compound, 0.5 μM Hsp70–488 and 0.5 μM Bag3): confirmed PPI inhibitor |
| O=c1c(O)c(-c2cc(O)c(O)c(O)c2)oc2cc(O)cc(O)c12 [myricetin] | reconfirmed by FCPIA | missed in the original FCPIA screen | found by CE |  | known modulator of Hsp70 [2]: known modulators of Hsp70 |
| Oc1cc2c(cc1O)C1c3ccc(O)c(O)c3OCC1(O)C2 (centres unmarked) [haematoxylin] |  |  |  | identified as an aggregator |  |
| unlabeled Hsp70: unlabeled recombinant human Hsp70 (HSPA1) used as competitor and positive control |  |  |  |  | IC50 (decrease of bound to free peak area ratio) ([1]; 0.5 μM Hsp70–488 and 0.5 μM Bag3 with increasing unlabeled Hsp70): 240 ± 3 nM and 240 nM |
| CC1=C(O)C(=O)C=C2C1=CC=C1[C@@]2(C)CC[C@@]2(C)[C@@H]3C[C@](C)(C(=O)O)CC[C@]3(C)CC[C@]12C [celastrol] | reconfirmed by FCPIA | missed in the original FCPIA screen | found by CE |  |  |
| O=C(O)CN(CC(=O)O)Cc1cc2c(cc1O)Oc1cc(O)c(CN(CC(=O)O)CC(=O)O)cc1C21OC(=O)c2ccccc21 [calcein] |  |  |  | identified as a fluorescent compound that interferes with detection of free Hsp70–488 |  |
